Assay results published in ChEMBL document CHEMBL2176968, “Identification of less lipophilic riminophenazine derivatives for the treatment of drug-resistant tuberculosis” (J Med Chem, 2012).
Converted amounts (≈) assume the structure as drawn.

What was measured:
[1] = test system: Mycobacterium tuberculosis; assay: Antimycobacterial activity against Mycobacterium tuberculosis H37Rv ATCC 27294 after 7 days by microplate Alamar blue assay; assay type: functional; conditions: H37Rv ATCC 27294, 168 h
Summary of the method: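 Run in 96-well plates against M. tuberculosis H37Rv using the Alamar Blue read-out. The MIC was taken as the lowest concentration giving >90% growth inhibition.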

[2] = Selectivity index, ratio of IC50 for african green monkey Vero cells to MIC for Mycobacterium tuberculosis H37Rv ATCC 27294; assay type: functional
[3] = test system: Vero; assay: Cytotoxicity against african green monkey Vero cells after 48 hrs by MTT assay; assay type: cell-based; conditions: Chlorocebus sabaeus
Summary of the method: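 Vero cells were exposed to compound. The IC50 was taken as the concentration inhibiting 50% of growth relative to an untreated control.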

Structure (SMILES) | MIC [1] [mg/L] | Selectivity Index [2] | IC50 [3] [mg/L]
Cc1ccc(Nc2cc3nc4ccccc4n(-c4ccc(C(F)(F)F)cc4)c-3c/c2=N\C2CCOCC2)cn1 | 0.032 (≈ 0.0604 µM) | 1098 | 35.1 (≈ 66.3 µM)
COC1CCC(/N=c2\cc3n(-c4ccc(C(F)(F)F)cc4)c4ccccc4nc-3cc2Nc2ccc(C)nc2)CC1 (stereo not drawn) | 0.016 (≈ 0.0287 µM) | 2089 | 33.4 (≈ 60 µM)
COc1ncccc1Nc1cc2nc3ccccc3n(-c3ccc(Br)cc3)c-2c/c1=N\C(C)C | 0.049 (≈ 0.0953 µM) | 1306 | > 64
Cc1ncccc1Nc1cc2nc3ccccc3n(-c3ccc(Br)cc3)c-2c/c1=N\C(C)C | 0.062 (≈ 0.124 µM) | 635 | 39.4 (≈ 79 µM)
Cc1ccc(Nc2cc3nc4ccccc4n(-c4ccc(Br)cc4)c-3c/c2=N\C(C)C)cn1 | 0.049 (≈ 0.0983 µM) | 64 | 3.12 (≈ 6.26 µM)
Cc1ccc(Nc2cc3nc4ccccc4n(-c4ccc(Br)cc4)c-3c/c2=N\C2CCOCC2)cn1 | 0.044 (≈ 0.0814 µM) | 493 | 21.7 (≈ 40.2 µM)
COC1CCC(/N=c2\cc3n(-c4ccc(Br)cc4)c4ccccc4nc-3cc2Nc2ccc(C)nc2)CC1 (stereo not drawn) | 0.097 (≈ 0.171 µM) | 409 | 39.7 (≈ 69.8 µM)
COc1ncccc1Nc1cc2nc3ccccc3n(-c3ccc(OC(F)(F)F)cc3)c-2c/c1=N\C(C)C | 0.028 (≈ 0.0539 µM) | 2286 | > 64
COc1ncccc1Nc1cc2nc3ccccc3n(-c3ccc(OC(F)(F)F)cc3)c-2c/c1=N\C1CCOCC1 | 0.016 (≈ 0.0285 µM) | 4000 | > 64
Fc1ccc(-n2c3c/c(=N\CCN4CCOCC4)c(Nc4cccnc4)cc-3nc3ccccc32)cc1 | 0.5 (≈ 1.01 µM) | 30 | 15.1 (≈ 30.5 µM)
FC(F)(F)Oc1ccc(-n2c3c/c(=N\C4CCOCC4)c(Nc4cccnc4)cc-3nc3ccccc32)cc1 | 0.03 (≈ 0.0564 µM) | 2133 | > 64
COC1CCC(/N=c2\cc3n(-c4ccc(OC(F)(F)F)cc4)c4ccccc4nc-3cc2Nc2cccnc2)CC1 (stereo not drawn) | 0.03 (≈ 0.0536 µM) | 151 | 4.52 (≈ 8.08 µM)
CN1CCC(/N=c2\cc3n(-c4ccc(OC(F)(F)F)cc4)c4ccccc4nc-3cc2Nc2cccnc2)CC1 | 0.25 (≈ 0.459 µM) | 18 | 4.48 (≈ 8.23 µM)
CC(C)CN1CCC(/N=c2\cc3n(-c4ccc(OC(F)(F)F)cc4)c4ccccc4nc-3cc2Nc2cccnc2)CC1 | 0.06 (≈ 0.102 µM) | 93 | 5.6 (≈ 9.55 µM)
FC(F)(F)Oc1ccc(-n2c3c/c(=N\CCN4CCOCC4)c(Nc4cccnc4)cc-3nc3ccccc32)cc1 | 0.125 (≈ 0.223 µM) | 129 | 16.1 (≈ 28.8 µM)
FC(F)(F)c1ccc(-n2c3c/c(=N\C4CCOCC4)c(Nc4cccnc4)cc-3nc3ccccc32)cc1 | 0.125 (≈ 0.242 µM) | 512 | > 64
COC1CCC(/N=c2\cc3n(-c4ccc(C(F)(F)F)cc4)c4ccccc4nc-3cc2Nc2cccnc2)CC1 (stereo not drawn) | 0.03 (≈ 0.0552 µM) | 945 | 28.3 (≈ 52.2 µM)
CN1CCC(/N=c2\cc3n(-c4ccc(C(F)(F)F)cc4)c4ccccc4nc-3cc2Nc2cccnc2)CC1 | 0.125 (≈ 0.236 µM) | 83 | 10.4 (≈ 19.6 µM)
CC(C)CN1CCC(/N=c2\cc3n(-c4ccc(C(F)(F)F)cc4)c4ccccc4nc-3cc2Nc2cccnc2)CC1 | 0.06 (≈ 0.105 µM) | 450 | 27 (≈ 47.3 µM)
FC(F)(F)c1ccc(-n2c3c/c(=N\CCN4CCOCC4)c(Nc4cccnc4)cc-3nc3ccccc32)cc1 | 0.125 (≈ 0.23 µM) | 159 | 19.9 (≈ 36.5 µM)
Brc1ccc(-n2c3c/c(=N\C4CCOCC4)c(Nc4cccnc4)cc-3nc3ccccc32)cc1 | 0.163 (≈ 0.31 µM) | 27 | 4.48 (≈ 8.51 µM)
COC1CCC(/N=c2\cc3n(-c4ccc(Br)cc4)c4ccccc4nc-3cc2Nc2cccnc2)CC1 (stereo not drawn) | 0.062 (≈ 0.112 µM) | 30 | 1.88 (≈ 3.39 µM)
COc1ncccc1Nc1cc2nc3ccccc3n(-c3ccc(Cl)cc3)c-2c/c1=N\C(C)C | 0.03 (≈ 0.0638 µM) | 2133 | > 64

Structure (SMILES) | MIC [1] [mg/L] | Selectivity Index [2] | IC50 [3] [mg/L]
Cc1ncccc1Nc1cc2nc3ccccc3n(-c3ccc(Cl)cc3)c-2c/c1=N\C(C)C | 0.055 (≈ 0.121 µM) | 1164 | > 64
Cc1ncccc1Nc1cc2nc3ccccc3n(-c3ccc(Cl)cc3)c-2c/c1=N\C1CCOCC1 | 0.168 (≈ 0.339 µM) | 163 | 27.4 (≈ 55.3 µM)
Cc1ccc(Nc2cc3nc4ccccc4n(-c4ccc(Cl)cc4)c-3c/c2=N\C(C)C)cn1 | 0.06 (≈ 0.132 µM) | 118 | 7.09 (≈ 15.6 µM)
Cc1ccc(Nc2cc3nc4ccccc4n(-c4ccc(Cl)cc4)c-3c/c2=N\C2CCOCC2)cn1 | 0.03 (≈ 0.0605 µM) | 324 | 9.73 (≈ 19.6 µM)
Clc1ccc(-n2c3c/c(=N\C4CCOCC4)c(Nc4cncc(Br)c4)cc-3nc3ccccc32)cc1 | 0.036 (≈ 0.0642 µM) | 1778 | > 64
COC1CCC(/N=c2\cc3n(-c4ccc(Cl)cc4)c4ccccc4nc-3cc2Nc2cncc(Br)c2)CC1 (stereo not drawn) | 0.052 (≈ 0.0883 µM) | 1231 | > 64
COc1ncccc1Nc1cc2nc3ccccc3n(-c3ccc(F)cc3)c-2c/c1=N\C1CCOCC1 | 0.039 (≈ 0.0787 µM) | 1641 | > 64
Cc1ncccc1Nc1cc2nc3ccccc3n(-c3ccc(F)cc3)c-2c/c1=N\C(C)C | 0.032 (≈ 0.0731 µM) | 449 | 14.4 (≈ 32.8 µM)
Cc1ccc(Nc2cc3nc4ccccc4n(-c4ccc(F)cc4)c-3c/c2=N\C(C)C)cn1 | 0.06 (≈ 0.137 µM) | 131 | 7.88 (≈ 18 µM)
Cc1ccc(Nc2cc3nc4ccccc4n(-c4ccc(F)cc4)c-3c/c2=N\C2CCOCC2)cn1 | 0.125 (≈ 0.261 µM) | 112 | 14 (≈ 29.3 µM)
COC1CCC(/N=c2\cc3n(-c4ccc(F)cc4)c4ccccc4nc-3cc2Nc2ccc(C)nc2)CC1 (stereo not drawn) | 0.06 (≈ 0.118 µM) | 1067 | > 64
Cc1ncccc1Nc1cc2nc3ccccc3n(-c3ccc(C(F)(F)F)cc3)c-2c/c1=N\C(C)C | 0.014 (≈ 0.0287 µM) | 4571 | > 64
COC1CCC(/N=c2\cc3n(-c4ccc(C(F)(F)F)cc4)c4ccccc4nc-3cc2Nc2cccnc2C)CC1 (stereo not drawn) | 0.011 (≈ 0.0197 µM) | 5818 | > 64
Cc1ccc(Nc2cc3nc4ccccc4n(-c4ccc(C(F)(F)F)cc4)c-3c/c2=N\C(C)C)cn1 | 0.03 (≈ 0.0615 µM) | 1147 | 34.4 (≈ 70.6 µM)
Clc1ccc(-n2c3c/c(=N\C4CCOCC4)c(Nc4cccnc4)cc-3nc3ccccc32)cc1 | 0.03 (≈ 0.0622 µM) | 83 | 2.5 (≈ 5.19 µM)
COC1CCC(/N=c2\cc3n(-c4ccc(Cl)cc4)c4ccccc4nc-3cc2Nc2cccnc2)CC1 (stereo not drawn) | 0.03 (≈ 0.0588 µM) | 401 | 12 (≈ 23.6 µM)
CN1CCC(/N=c2\cc3n(-c4ccc(Cl)cc4)c4ccccc4nc-3cc2Nc2cccnc2)CC1 | 0.125 (≈ 0.253 µM) | 45 | 5.58 (≈ 11.3 µM)
CC(C)CN1CCC(/N=c2\cc3n(-c4ccc(Cl)cc4)c4ccccc4nc-3cc2Nc2cccnc2)CC1 | 0.25 (≈ 0.465 µM) | 60 | 15.1 (≈ 28 µM)
Clc1ccc(-n2c3c/c(=N\CCN4CCOCC4)c(Nc4cccnc4)cc-3nc3ccccc32)cc1 | 0.25 (≈ 0.489 µM) | 16 | 4.02 (≈ 7.87 µM)
Fc1ccc(-n2c3c/c(=N\C4CCOCC4)c(Nc4cccnc4)cc-3nc3ccccc32)cc1 | 0.06 (≈ 0.129 µM) | 123 | 7.36 (≈ 15.8 µM)
COC1CCC(/N=c2\cc3n(-c4ccc(F)cc4)c4ccccc4nc-3cc2Nc2cccnc2)CC1 (stereo not drawn) | 0.12 (≈ 0.243 µM) | 533 | > 64
CN1CCC(/N=c2\cc3n(-c4ccc(F)cc4)c4ccccc4nc-3cc2Nc2cccnc2)CC1 | 0.25 (≈ 0.522 µM) | 26 | 6.44 (≈ 13.5 µM)
CC(C)CN1CCC(/N=c2\cc3n(-c4ccc(F)cc4)c4ccccc4nc-3cc2Nc2cccnc2)CC1 | 0.125 (≈ 0.24 µM) | 242 | 30.3 (≈ 58.1 µM)
